HIF activator = HIF pathway transcriptional activation; U2OS HRE-luciferase reporter, luminescence; normalized: DMSO 0%, desferrioxamine 100%; activation, % at 7.5 µM (by protocol); 300,000 tested, 0.32% active; AID 1910;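 active means mean activation of at least 10% of the iron chelator positive control signal, with at least half of replicates also reaching 10%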
T cruzi repl = T. cruzi replication inhibition | T. cruzi beta-gal in NIH3T3, luminescence, 90 h | 300,000 tested, 1.4% active | inhibition, % (no concentration beside the values) | AID 1885;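 active means mean inhibition across valid replicates above about 55%, limit read from the data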;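 further: signal also drops with host cell toxicity which is not excluded here; 0% = plate median of DMSO wells and 100% = zero luminescence signal; higher percent means less beta-gal luminescence so fewer parasites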
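Assay system: NIH/3T3 host cells with β-galactosidase reporter T. cruzi; input: 5,000 host fibroblasts per well; compound: single 50 nL compound addition per well in DMSO; timing: ≥90 h infection period, 3 h prior cell attachment; measured by: GalScreen β-gal luminescence, detergent lysis, 60 min; evaluation: percent inhibition of parasite-derived β-gal signal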
Beta apoptosis = beta cell apoptosis inhibition; INS-1E cytokine-induced death, ATP luminescence, 48 h; percent of positive-control rescue, neutral wells zero; protection from apoptosis, % (concentration not given with the values); 300,000 tested, 0.8% active; AID 435005;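 active means Every replicate reaches about 75%, or at least half do and their mean reaches it too, limit read from the data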;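 further: 0% = cytokine-treated negative control wells and 100% = positive control rescue; higher means more ATP so stronger rescue from cytokine killing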
Bfl-1 A1 inh = inhibitors of the anti-apoptotic protein A1, read as caspase activation; MEF A1-2A-BIM cells, Caspase-Glo 3/7 luminescence, 3 h; percent of clofoctol response, vehicle zero; caspase activation, % (no concentration beside the values); 330,000 tested, 0.066% active; AID 2462;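 active means over half of replicate activation scores above 10%, or exactly half above 10 with the replicate mean above 10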
KLF5 inhibitor = suppresses KLF5 promoter-driven expression | 290,000 tested, 0.23% active | inhibition, % at 5 µM | DLD-1 KLF5 promoter-luciferase reporter, luminescence;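 active means inhibition above a per-plate limit of that plate's mean compound inhibition plus 3 SD, cut at about 60% in these data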;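 further: 0% = DMSO wells and 100% = LY294002 at 200 µM; higher means less KLF5 promoter-driven luciferase light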
* hit, by the source's call; ? = inconclusive; . = no result shown. A selection: hits, their analogues and other compounds. The true share with any hit is near 2.3%.

SMILES | HIF activator | T cruzi repl | Beta apoptosis | Bfl-1 A1 inh | KLF5 inhibitor
O=C(O)CCC1c2cc3c4cc2OC2Oc5cc6c(cc51)C(CCC(=O)O)c1cc5c7cc1OC(O6)c1cc6cc(c1)Oc1cc(cc(C(=O)O)c1)Oc1cc8cc(c1)C(Oc1cc(c(cc1C5CCC(=O)O)C3CCC(=O)O)OC(O4)c1cc(cc(c1)Oc1cc(cc(C(=O)O)c1)O8)Oc1cc(cc(C(=O)O)c1)Oc1cc(cc2c1)Oc1cc(cc(C(=O)O)c1)O6)O7 (stereo unspecified) | 0 | -10 | -10 | 0 | .
C=CCNC(=S)N/N=C(\C)c1ccccn1 | 14* | 54 | 93* | -1 | 54
Cc1ccc2nc(-c3ccncc3)c(NC3CCCC3)n2c1 | 2 | 77* | -3 | -1 | -49
CCCCSc1nc2sc3c(c2c(=O)n1-c1ccccc1)CCN(C)C3 | -1 | 55* | 13 | 0 | -30
CN(C)CCCn1c(=O)n(CCc2ccccc2)c(=O)c2c3c(sc21)CCCCC3 | 0 | 61* | . | 0 | -25
COC(=O)C1C(=O)N2CCCSC2=C(C#N)C1c1cccs1 (stereo unspecified) | 35* | 4 | . | -1 | 10
Nc1ccccc1C(O)(Cc1ccccc1)c1ccccc1 (stereo unspecified) | 2 | 2 | -9 | -1 | -15
CCN1C(=S)N[C@@H](CCc2ccccc2)C(C(=O)OC)=C1C | 1 | -15 | -3 | 1 | 3
CC1(C)Cc2c(C#N)c(SCCOc3ccccc3)nc(N3CCOCC3)c2CO1 | -1 | 69* | . | 0 | -35
CCC(C)(C)C1CCc2[nH]nc(C(=O)NC(C)C)c2C1 (stereo unspecified) | . | . | 8 | 0 | .
CCCCSc1nc2sc3c(c2c(=O)n1-c1ccc(OC)cc1)CCN(C)C3 | -1 | 49 | . | . | -18
C/C(Cn1cnc([N+](=O)[O-])n1)=N/NC(=O)COc1ccccc1Cl | 0 | 56* | -3 | -1 | -1
CCc1ccc(/C(C)=N/NC(=O)c2ccccn2)cc1 | 0 | 11 | 1 | 1 | -5
O=C(CSC1=NCCS1)Nc1ccnc2ccccc12 | 0 | -22 | 104* | -1 | 4
O=C(CN1C2=NCCCN2c2ccccc21)c1ccc([N+](=O)[O-])cc1 | 0 | 59* | 59 | 2 | -34
COCCN(C(=O)COC(=O)c1oc2ccc(OC)cc2c1C)c1c(N)n(Cc2ccccc2)c(=O)[nH]c1=O | 0 | 8 | 0 | 0 | -24
CC(C)(C)NC(=O)CSc1nc2ccc(Nc3nc(N4CCOCC4)nc(N4CCOCC4)n3)cc2s1 | 0 | 58* | 8 | 0 | -2
COc1cc2nc(SCc3ccc(Cl)cc3Cl)n(Cc3cccs3)c(=N)c2cc1OC | 0 | 77* | 1 | 0 | -39
CCc1ccc(NC(=O)[C@H](C)NC(=O)C2CCN(C(=O)[C@@H](N)C(C)C)CC2)cc1 | 0 | -15 | 0 | 0 | -22
COc1ccccc1CNc1ncnc2sccc12 | 1 | -22 | 97* | 0 | 1
CCOc1ccc(NC(=O)COC(=O)CN2CCCCCC2=O)cc1 | . | . | -9 | 2 | .
Cc1ccc2c(c1)N(C(=O)CCC(=O)NC1CCCCCC1)CC(C)O2 (stereo unspecified) | 0 | 13 | 4 | -1 | 3
CN1CCN(NC(=O)c2cc([N+](=O)[O-])cc([N+](=O)[O-])c2)CC1 | 0 | 70* | -2 | 1 | -19
COc1ccccc1NC(=S)N(Cc1ccccc1)Cc1cccnc1 | 1 | 47 | -4 | 0 | -4
CC(CCc1ccccc1)NC(=O)c1ccc(NC(=O)c2ccccc2)cc1 (stereo unspecified) | 0 | -38 | 20 | ? | -16
SMILES | HIF activator | T cruzi repl | Beta apoptosis | Bfl-1 A1 inh | KLF5 inhibitor
COc1ccc(-n2nc([N+](=O)[O-])c(=NCCc3ccc(Cl)cc3)n2O)cc1 | 0 | 67* | 6 | -1 | -24
CCCCCCCCCCOC(=O)Cn1c(COc2ccccc2)[n+](C)c2ccccc21 | 1 | 73* | 129* | -1 | -7
CCOC(=O)c1cnc2ccc(C)cc2c1Sc1ccccc1C(=O)OC | 0 | 61* | -7 | ? | -9
Cc1ccc(CN=c2c([N+](=O)[O-])nn(-c3cccc(Cl)c3)n2O)cc1 | 0 | 24 | 1 | 0 | -19
COc1cccc(-c2c(C(=O)N/N=C/c3sccc3C)nnn2-c2nonc2N)c1 | . | -2 | -13 | 0 | -5
O=C(N/N=C/c1c[nH]c2ccc(Br)cc12)c1ccncc1 | 0 | 20 | -5 | 0 | -44
CCOC(=O)Nc1ccc(N2CCOCC2)c(S(=O)(=O)Nc2ccc(Cl)cc2)c1 | . | . | 11 | 0 | .
C=CCn1cccc(C(=O)Nc2ccc(C)c(C)c2)c1=O | 2 | -7 | -1 | -2 | -117
O=C(CCC1CCCC1)NNC(=O)c1ccc(F)cc1 | . | . | -4 | 0 | .
C/C(=N\NC(=O)c1cc2ccccc2cc1O)c1ccccn1 | 0 | 12 | 99* | 2 | 27
CC[C@H](C)[C@@H](C(=O)NCCCCCCCCCCC(=O)N1CCN(C(=O)OC(C)(C)C)CC1)n1cc(CCCCCNC(=O)OC(C)(C)C)nn1 | . | . | 101* | -1 | .
COc1ccc(Cl)cc1S(=O)(=O)N(C)CC(=O)NCc1ccc2c(c1)OCO2 | 0 | 5 | -2 | 3 | -9
c1ccc(Cc2nn3c(Cn4nnc5ccccc54)nnc3s2)cc1 | 0 | -1 | -5 | 21* | -22
C=C1C(=O)[C@@]23[C@H](O)C[C@@H]4C(C)(C)CC[C@H](O)[C@]4(C)[C@@H]2C[C@H](O)[C@@H]1[C@H]3O | 1 | 24 | -62 | 0 | -21
O=C1N/C(=C/c2cccs2)C(=O)N1Cc1ccc(Br)cc1 | 328* | -7 | 6 | 2 | 11
CC1CCCCN1S(=O)(=O)c1ccc(S(=O)(=O)N(Cc2ccccc2)Cc2ccco2)cc1 (stereo unspecified) | 0 | 71* | 24 | 0 | -12
CN(C)S(=O)(=O)c1ccc(Cl)c(C(=O)Nc2ccc(S(=O)(=O)N3CCOCC3)cc2)c1 | 0 | -4 | -3 | 0 | -10
CC(=O)Nc1ccc(OCC(O)Cn2c3ccccc3c3ccccc32)c(C)c1 (stereo unspecified) | 0 | 56* | 10 | 1 | -14
CN(CC(=O)Nc1ccc(Cl)cc1)C(=O)Cn1[nH]c(=O)c2ccccc2c1=O | 3 | -6 | . | 0 | .
Cc1ccc(N/C(SCc2ccccc2C)=C(/C#N)C(=O)NCc2ccco2)cc1C | 0 | 60* | 1 | 0 | 5
COc1ccccc1N(Cc1ccccc1)S(=O)(=O)c1cccc(C(=O)Nc2cccc(C)n2)c1 | -1 | 43 | 21 | 0 | -9
COC(=O)c1cn(C(=O)c2ccc(OC)cc2)c2ccccc12 | 2 | 10 | 8 | 1 | 31
FC(F)(F)c1cc(-c2ccc(Cl)cc2)nc(NCc2cccnc2)n1 | 0 | 70* | 6 | 0 | -28
O=C(N/N=C/c1c[nH]c2ccc(Br)cc12)c1ccc2c(c1)OCO2 | 0 | -6 | . | 0 | -27
